Reference: ChEMBL document CHEMBL1154748, “4-Pyridylanilinothiazoles that selectively target von Hippel-Lindau deficient renal cell carcinoma cells by inducing autophagic cell death” (2010)

Columns and labels:
[1] = Ratio of IC50 for human RCC4-VHL cells to IC50 for VHL-null human RCC4 cells; assay type: functional
In short: (§1)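 XTT read-out: 5000 cells/well plated, vehicle or drug added next day, 4-day exposure. Then phenol red-free medium with 0.3 mg/mL XTT, 20% FCS and 2.65 μg/mL N-methyldibenzopyrazine methyl sulfate, 1-2 h at 37 °C, absorbance at 450 nm. GI50 by linear interpolation; single determinations in triplicate. Ratio is the intraexperiment RCC4-VHL GI50 / RCC4 GI50.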

[2] = Growth inhibition of VHL-null human RCC4 cells after 4 days by XTT assay; assay type: functional; settings: RCC4, 96 h; in short: as §1

SMILES | RatioGI50 [1] | GI50 [2] [µM]
Cc1cccc(Nc2nc(-c3ccncc3)c(C)s2)c1 | >4 | 10
Cc1cccc(Nc2nc(-c3cccnc3)cs2)c1 |  | > 40
COc1cc(Nc2nc(-c3ccncc3)cs2)cc(OC)c1 |  | > 40
CCc1cc(-c2csc(Nc3cccc(C)c3)n2)ccn1 | >6.3 | 6.4
Cc1cc(C)cc(Nc2nc(-c3ccncc3)cs2)c1 | >9 | 4.5
CCN(c1cccc(C)c1)c1nc(-c2ccncc2)cs1 | 0.6 | 40
Cc1cccc(Nc2nc(-c3ccncc3)c(C(=O)NCCN(C)C)s2)c1 |  | > 40
Cc1cccc(Nc2nc(-c3ccncc3C)cs2)c1 | >7.7 | 5.2
C#Cc1cnccc1-c1csc(Nc2cccc(C)c2)n1 | 4.4 | 1.35
Cc1cccc(N(C)c2nc(-c3ccncc3)cs2)c1 | 0.6 | 28
FC(F)(F)c1ccccc1Nc1nc(-c2ccncc2)cs1 |  | > 40
COc1cc(-c2csc(Nc3cccc(C)c3)n2)ccn1 | 1.2 | 28.7
c1cc(-c2csc(Nc3ccc4c(c3)OCO4)n2)ccn1 |  | > 40
Clc1cccc(Nc2nc(-c3ccncc3)cs2)c1 | 5 | 3
Cc1ccc(Nc2nc(-c3ccncc3)c(CO)s2)cc1 | 1.2 | 14
Cc1cccc(C)c1Nc1nc(-c2ccncc2)cs1 |  | > 40
Cc1cccc(Nc2nc(-c3ccncc3)c(C(=O)N(C)C)s2)c1 | >2.5 | 16
Oc1ccc(Nc2nc(-c3cccnc3)cs2)cc1 |  | > 40
Cc1cccc(Nc2nc(-c3ccccn3)cs2)c1 | 0.9 | 37
Cc1cccc(Nc2nc(-c3ccncc3)cs2)c1 | 19 | 2.1
Cc1cccc(Nc2nc(-c3ccncc3F)cs2)c1 | >20 | 2
Cc1ccccc1Nc1nc(-c2ccncc2)cs1 |  | > 40
COc1ccc(C(=O)Nc2nc(-c3ccncc3)cs2)cc1 |  | > 40
Cc1cccc(Nc2nc(-c3ccnc(Cl)c3)cs2)c1 | 3.8 | 2.2
COc1ccccc1Nc1nc(-c2ccncc2)cs1 | >1.2 | 33.4
Cc1cccc(Nc2nc(-c3cc[n+]([O-])cc3)cs2)c1 |  | > 40
CCc1cccc(Nc2nc(-c3ccncc3)cs2)c1 | 9.6 | 2.5

SMILES | RatioGI50 [1] | GI50 [2] [µM]
Cc1cccc(Nc2nc(-c3ccncc3)c(CN3CCOCC3)s2)c1 | 4.8 | 2.5
Clc1ccc(Nc2nc(-c3ccncc3)cs2)cc1 | >2 | 38
Cc1cccc(Nc2nc(-c3ccnc(C)c3)cs2)c1 |  | > 40
Cc1cccc(Nc2nc(-c3ccnc(CCCO)c3)cs2)c1 | >7.7 | 5.2
Cc1cccc(Nc2nc(-c3ccncc3)c(CN3CCCCC3)s2)c1 | 1.9 | 13
Cc1sc(Nc2ccc3c(c2)CCC3)nc1-c1ccncc1 | 1.5 | 12
O=C(Nc1nc(-c2ccncc2)cs1)c1ccccc1 |  | > 40
Cc1cccc(Nc2nc(-c3ccncc3)c(CCCO)s2)c1 | 3.7 | 3.6
Cc1cccc(Nc2nc(-c3ccncc3[N+](=O)[O-])cs2)c1 | 4.1 | 8.2
OCc1sc(Nc2ccc3c(c2)CCC3)nc1-c1ccncc1 | 1.4 | 6.8
Cc1cccc(Nc2nc(-c3ccnc(C#CCO)c3)cs2)c1 | 1.6 | 9.3
Cc1cccc(Nc2nc(-c3ccncc3)c(CO)s2)c1 | 2.4 | 7
Cc1cccc(Nc2nc(Cc3cccnc3)cs2)c1 |  | > 40
Clc1ccccc1Nc1nc(-c2ccncc2)cs1 | >1.4 | 27.6
COc1ccc(Nc2nc(-c3ccncc3)cs2)cc1 | 3.6 | 14
Cc1cccc(Nc2nc(Cc3ccncc3)cs2)c1 | 24.4 | 20.3
Cc1cccc(Nc2nc(-c3ccncc3)c(CCCN3CCOCC3)s2)c1 | 1.6 | 5.8
Cc1ccc(Nc2nc(-c3ccncc3)cs2)cc1 | 20 | 2.5
Cc1cccc(CNc2nc(-c3ccncc3)cs2)c1 |  | > 40
CN(C)CCc1ccc(Nc2nc(-c3ccncc3)cs2)cc1 | 1.2 | 50
CC(C)c1cccc(Nc2nc(-c3ccncc3)cs2)c1 | 1.4 | 17
CN(C)CCOc1ccc(Nc2nc(-c3ccncc3)cs2)cc1 | 1.3 | 60
c1ccc(Nc2nc(-c3ccccn3)cs2)cc1 | 0.9 | 35.1
OCc1sc(Nc2ccccc2)nc1-c1ccncc1 | >1.3 | 30
COc1cc(Nc2nc(-c3ccncc3)cs2)cc(OC)c1OC |  | > 40
Cc1cccc(Nc2nc(-c3ccnc(Br)c3)cs2)c1 | 4.3 | 2
N#Cc1cccc(Nc2nc(-c3ccncc3)cs2)c1 |  | > 40

SMILES | RatioGI50 [1] | GI50 [2] [µM]
FC(F)(F)c1ccc(Nc2nc(-c3ccncc3)cs2)cc1 |  | > 40
CC(=O)Nc1cnccc1-c1csc(Nc2cccc(C)c2)n1 | 1 | 33.3
OCCc1ccc(Nc2nc(-c3ccncc3)cs2)cc1 | 16 | 5
Cc1cccc(C(=O)Nc2nc(-c3ccncc3)cs2)c1 |  | > 40
O=[N+]([O-])c1cccc(Nc2nc(-c3ccncc3)cs2)c1 |  | > 40
COC(=O)/C=C/c1sc(Nc2cccc(C)c2)nc1-c1ccncc1 | 2.8 | 2.5
CCOC(=O)c1sc(Nc2cccc(C)c2)nc1-c1ccncc1 |  | > 40
c1ccc(Nc2nc(-c3ccncc3)cs2)cc1 | >10 | 7
c1ccc(Nc2nc(-c3cccnc3)cs2)cc1 |  | > 40
Cc1ccc(Nc2nc(-c3ccncc3)cs2)cc1O | 4.6 | 12
Oc1cccc(Nc2nc(-c3ccncc3)cs2)c1 | >3 | 28.5
Oc1ccccc1Nc1nc(-c2ccncc2)cs1 | >3.1 | 12.8
FC(F)(F)c1cccc(Nc2nc(-c3ccncc3)cs2)c1 |  | > 40
Cc1cccc(Nc2nc(-c3ccncc3N)cs2)c1 |  | > 40
CC(C)(C)c1cccc(Nc2nc(-c3ccncc3)cs2)c1 |  | > 40
Cc1cccc(Nc2nc(-c3ccncc3)c(C(=O)NCCCN3CCOCC3)s2)c1 |  | > 40
Cc1cccc(N(CCO)c2nc(-c3ccncc3)cs2)c1 |  | > 40
CCOC(=O)c1sc(Nc2ccc3c(c2)CCC3)nc1-c1ccncc1 |  | > 40
O=[N+]([O-])c1ccc(Nc2nc(-c3ccncc3)cs2)cc1 |  | > 40
COC(=O)CCc1sc(Nc2cccc(C)c2)nc1-c1ccncc1 |  | > 40
Cc1ccc(C(=O)Nc2nc(-c3ccncc3)cs2)cc1 |  | > 40
N#Cc1ccc(Nc2nc(-c3ccncc3)cs2)cc1 |  | > 40
O=[N+]([O-])c1ccccc1Nc1nc(-c2ccncc2)cs1 |  | > 40
Cc1cccc(Nc2nc(-c3ccncc3)c(C=O)s2)c1 |  | 15
Fc1cccc(F)c1Nc1nc(-c2ccncc2)cs1 |  | > 40
Fc1cccc(Nc2nc(-c3ccncc3)cs2)c1 |  | > 40
